Assay results from different studies.
Each line is one published result; the experiments were not run side by side.
SIRT1: NAD-dependent protein deacetylase sirtuin-1 (SIRT1, Homo sapiens, UniProt Q96EB6)
SPHK2: Sphingosine kinase 2 (SPHK2, Homo sapiens, UniProt Q9NRA0)
XDH: Xanthine dehydrogenase/oxidase (XDH, Bos taurus, UniProt P80457)
SLC7A5: Large neutral amino acids transporter small subunit 1 (SLC7A5, Homo sapiens, UniProt Q01650)

O=c1cc(-c2ccccc2)oc2c(Br)cc(Cl)cc12  inhibition (SIRT1; enzyme activity; inhibitor; fluorescence; 200 µM): 3.1%
N=C(N)N1CCC[C@H]1c1nc(-c2ccc(CCC3CCCCC3)c(C(F)(F)F)c2)no1  inhibition (SPHK2; enzyme activity; inhibitor; radiometric; 0.3 µM): 71%
CC(C)CCn1c(SCC(=O)Nc2ccccc2C(F)(F)F)nc2nccnc2c1=O  inhibition (Phosphatidylinositol 4-kinase beta (PI4KB, Homo sapiens, UniProt Q9UBF8); enzyme activity; inhibitor; 10 µM): < 20%
O=C(COc1ccc2cc(C(=O)Nc3ccccc3)ccc2c1)NCc1ccc(O)c(O)c1  inhibition (Signal transducer and activator of transcription 5B, SH2 (STAT5B, Homo sapiens, UniProt P51692); ligand displacement; FP; 100 µM): -2%
[H]/N=C(\N)N1CCC[C@H]1c1nc(-c2ccc(OCC=Cc3cccc(Br)c3)c(C(F)(F)F)c2)no1  inhibition (SPHK2; enzyme activity; inhibitor; radiometric; 0.3 µM): 72%
OCCc1ccc(O)cc1  inhibition (XDH; enzyme activity; inhibitor; absorbance; 200 µg/mL): 21.2%
CCCCC[C@H]1CC(=O)c2cc(Cl)cc(Br)c2O1  inhibition (SIRT1; enzyme activity; inhibitor; fluorescence; 200 µM): 3.4%
CSSc1ccccc1C(=O)O  inhibition (Procathepsin L (CTSL, Homo sapiens, UniProt P07711); enzyme activity; inhibitor; fluorescence; 20 µM): 93%
CCCCCCCCCCCCNC(=S)NCCCC[C@H](NC(=O)OCc1ccccc1)C(=O)N[C@@H](Cc1c[nH]c2ccccc12)C(=O)N[C@@H](CCCCNC(=N)N)C(N)=O  inhibition (SIRT1; enzyme activity; inhibitor; 1 µM): 76%
Cn1c(CNC(=S)NCCCC[C@H](NS(=O)(=O)c2cccc(F)c2)C(=O)N[C@@H](Cc2c[nH]c3ccccc23)C(=O)NC2CCC2)n[nH]c1=S  inhibition (SIRT1; enzyme activity; inhibitor; 30 µM): 89%
NC(CCNC(=O)c1ccccc1)C(=O)O (stereo not drawn)  inhibition (SLC7A5; transporter uptake; inhibitor; radiometric; 200 µM): 8.6%
O=C(CO)c1ccc(O)c(O)c1  inhibition (XDH; enzyme activity; inhibitor; absorbance; 200 µg/mL): 43.3%
O=C(c1ccc(F)cc1)N(Cc1ccccc1)C1CCCCC1  inhibition (Alpha-1B adrenergic receptor (Adra1b, Rattus norvegicus, UniProt P15823); cell-free assay; 10 µM): 4%
O=C1CC(CCc2c[nH]c3ccccc23)Oc2c(Br)cc(Cl)cc21 (stereo not drawn)  inhibition (SIRT1; enzyme activity; inhibitor; fluorescence; 200 µM): 19%
CCCCCCCCCCCCNC(=O)NCCCC[C@H](NS(C)(=O)=O)C(=O)N[C@H](C)C(=O)N[C@@H](CCCNC(=N)N)C(N)=O  inhibition (SIRT1; enzyme activity; inhibitor; 10 µM): 38%
COc1ccc(CCc2ccc(-c3noc([C@@H]4CCCN4C(=N)N)n3)cc2C(F)(F)F)cc1  inhibition (SPHK2; enzyme activity; inhibitor; radiometric; 0.3 µM): 45%
CCCCCCCCCCCCNC(=S)NCCCC[C@H](NC(=O)OCc1ccccc1)C(=O)N[C@@H](CCCCN)C(=O)N[C@@H](CCCNC(=N)N)C(N)=O  inhibition (SIRT1; enzyme activity; inhibitor; 1 µM): 25%
NC(CNC(=O)c1ccccc1)C(=O)O (stereo not drawn)  inhibition (SLC7A5; transporter uptake; inhibitor; radiometric; 200 µM): 4.6%
CCCC1CC(=O)c2cc(Cl)cc(Br)c2O1 (stereo not drawn)  inhibition (SIRT1; enzyme activity; inhibitor; fluorescence; 200 µM): 6.4%
N=C(N)N1CCC[C@H]1c1nc(-c2ccc(CCC3CCCC3)c(C(F)(F)F)c2)no1  inhibition (SPHK2; enzyme activity; inhibitor; radiometric; 0.3 µM): 25%
O=C(O)c1ccc(O)c(O)c1  inhibition (XDH; enzyme activity; inhibitor; absorbance; 100 µg/mL): 9.5%
